Source: PubChem
T cell HTS – T cell immune modulation candidate; 2C CD8+ T cell-vesicle binding, flow cytometry; hits give low values; response (vesicle binding), % at 7 µM; 330,000 compounds, 0.068% hits; AID 2052;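 active = response, share of CD8 T cells binding vesicles, and their 90th percentile fluorescence all below set limits, cut at about 80% in these data, passing the limit was not always enough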;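 note: values below 100% mean blocked vesicle binding to the CD8+ T cells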
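Material: murine 2C transgenic CD8+ T lymphocytes / Also added: QL9-peptide-loaded Drosophila micro-vesicles bearing Ld, ICAM-1 and B7-1 / Schedule: binding step 1.5 h, 37 °C, antibody labelling 20 min, ice / Signal: flow cytometry, PE anti-B7-1 (FL2) versus Alexa647 anti-CD8 (FL8), PFA-fixed / Evaluation: percent CD8+ FL2 mean versus row control / Benchmarks: naked versus QL9-loaded vesicles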
Mcl1 Noxa PPI – Mcl-1/Noxa interaction inhibition | Q07820 | TR-FRET Mcl-1/Noxa peptide binding, 2 h | inhibition, % at 21.7 µM | 220,000 compounds, 1.5% hits | AID 1022;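 active = compounds that cut the protein-peptide binding signal by more than 50% relative to plate controls in a single-dose test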;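 note: His-tagged Mcl-1 with rhodamine Noxa BH3 peptide and terbium anti-His antibody; 0% = Mcl-1 plus Noxa peptide wells and 100% = peptide-only wells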
DSG3 Ab inh – blocks pemphigus antibody binding to human desmoglein-3; AID 588358; binding (percent of control), % at 10 µM; DSG3-coupled beads, scFv-anti-DSG3-GFP binding, flow cytometry; hits give low values; 310,000 compounds, 0.48% hits;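 active = binding more than 3 SD below its plate's average and above zero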;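 note: hits lower antibody fragment binding to DSG3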
Mcl1 Bid PPI – disrupts binding of human Mcl-1 to Bid peptide | Q07820 | TR-FRET Mcl-1/Bid-Dy647 peptide binding, 1536-well | inhibition, % at 21.7 µM | 220,000 compounds, 0.97% hits;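 active = compounds that cut the binding signal by more than half at the single screening dose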;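 note: His-tagged Mcl-1 with europium anti-His antibody binding Bid BH3 peptide; 0% = Mcl-1 plus peptide wells and 100% = peptide-only wells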
Mcl-1 Bim block – disrupts Bim peptide binding to human Mcl-1; AID 1009; inhibition, % at 10 µM; 190,000 compounds, 0.1% hits; Q07820; Bead-based flow cytometry, Bim peptide-Mcl-1 binding; in the data active = inhibition above about 40%;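 note: 0% = no compound tracer wells and 100% = peptide blocker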
MCL1-BIM inh – disrupts human MCL1 binding to BIM-BH3 peptide; AID 2057; GST-MCL1 / FITC-Bim-BH3 fluorescence polarization; inhibition, % at 10.9 µM; Q07820; 320,000 compounds, 0.68% hits;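 active = inhibition above the mean inhibition of all tested compounds plus 3 SD, set per campaign, cut at about 40% in these data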;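 note: 0% = DMSO wells and 100% = unlabeled Bim-BH3 peptide control; higher means more loss of mP so more displacement of Bim peptide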
* marks the source's active call; other numbers are inactive results; / = no result shown. Shown are actives, neighbours in structure and some others; about 2.3% of the full set was active somewhere.

SMILES	T cell HTS	Mcl1 Noxa PPI	DSG3 Ab inh	Mcl1 Bid PPI	Mcl-1 Bim block	MCL1-BIM inh
Cc1ccccc1NC(=O)Cn1nc(-c2ccccc2)nc1-c1ccccc1	284.9	4.1	-17.2*	-0.2	-1.0	5.7
Cc1cnc(C(=O)OCC(=O)N2CCN(S(=O)(=O)c3ccc(Cl)cc3)CC2)cn1	351.7	/	102.9	/	/	-3.5
CCOc1ccc(CNC(=S)N/N=C\c2ccc([N+](=O)[O-])cc2)cc1	136.1	54.0*	78.0	45.4	-7.0	7.6
C=CCNC(=O)CSc1nnc(-c2cccc(S(=O)(=O)N3CCOCC3)c2)o1	/	/	103.6	/	/	/
C[C@H](CO)N1C[C@H](C)[C@@H](CN(C)S(=O)(=O)c2ccc(F)cc2)Oc2ccc(NS(=O)(=O)c3ccccc3)cc2C1=O	271.5	/	103.4	/	/	/
Clc1nc(Cl)nc(N(c2ccccc2)c2ccccc2)n1	211.2	34.6	81.3	50.7*	-1.0	11.8
COc1cc(/C=N/NC(=O)C(=O)NCc2ccco2)cc(Br)c1O	506.1	55.5*	94.6	-22.2	/	4.2
CSc1ccc(C2=C/C(=C3/SC(=S)NC3=O)c3ccccc3O2)cc1	/	/	80.7*	/	/	/
O=C(OC1CCCCC1)c1ccc2c(c1)C1C=CCC1C(C(=O)O)N2 (centres undefined)	/	107.8*	/	98.2*	-1.0	/
O=C(Nc1cccc(-c2cn3cccnc3n2)c1)c1ccco1	334.0	13.2	95.4	-6.9	-4.0	1.6
Cc1cc(NC(=O)OC2CCCCC2)ccc1[N+](=O)[O-]	401.3	/	106.0	/	/	1.2
CCS(=O)(=O)N1CCN(c2ccc(C(=O)NC3C4CC5CC(C4)CC3C5)cc2[N+](=O)[O-])CC1 (centres undefined)	191.7	1.4	99.8	55.4*	-1.0	-2.5
Cc1ccc(C(=O)COC(=O)CNC(=O)Cc2ccccc2)cc1	349.0	/	107.4	/	/	9.8
CC(C)CN(C(=O)COC(=O)c1c2c(nc3ccccc13)CCC2)c1c(N)n(Cc2ccccc2)c(=O)[nH]c1=O	502.5	/	95.7	/	/	-7.9
Cc1c(Cl)cnc(NC(=O)COC(=O)CNC(=O)c2ccccc2)c1Cl	306.9	/	103.0	/	/	/
CN(CCCC[C@H](CNCc1ccc(-c2ccccc2)cc1)N1C[C@H](c2ccccc2)N(CCc2ccc(Cl)c(Cl)c2)C(=O)C1=O)Cc1ccc(-c2ccccc2)cc1	/	20.8	/	60.7*	/	/
COc1ccccc1C(=O)Nc1ccnn1C1CCN(C(C)CSC)CC1 (centres undefined)	79.2	/	113.2	/	/	45.1*
O=C(CNc1ccc2c(c1)OCO2)N/N=C\c1ccccc1Cl	25.7	19.9	118.0	-9.4	-6.0	16.1
CS(=O)(=O)NCc1ccc(C(=O)NCCOc2ccccc2)cc1	217.2	33.6	101.5	90.8*	2.0	3.6
COc1ccc(-c2cc(C(F)(F)F)nc(N3CCOCC3)n2)cc1OC	268.0	14.5	98.1	91.2*	6.0	-0.6
CN1CCN(Cc2nc3ccccc3c(=O)n2Cc2nc(-c3ccc([N+](=O)[O-])cc3)cs2)CC1	209.0	30.9	-159.8*	12.4	-7.0	3.8
Cc1ccc(NC(=O)CN(C)C2CCCCC2)cc1Cl	204.7	/	117.7	/	/	/
O=[N+]([O-])c1ccc(Nc2ccccc2)c2nonc12	145.7	/	104.4	/	/	-74.3
Cc1ccc(C)c(-n2sc3ccc(F)cc3c2=O)c1	337.6	/	55.0*	/	/	9.9
COc1ccc(-n2sc3ccccc3c2=O)cc1	/	/	74.1*	/	/	/
CNC(=S)N(CCc1ccc(S(N)(=O)=O)cc1)C1CC(=O)N(c2ccccc2F)C1=O (centres undefined)	164.0	44.7	96.1	60.9*	0.0	-2.4
CN(C)S(=O)(=O)c1cccc(NC(=O)c2ccc(COc3ccccc3)cc2)c1	34.0	/	100.3	/	/	-15.5
CCN(c1ccccc1)S(=O)(=O)c1cccc(C(=O)NCCOc2ccccc2OC)c1	/	/	109.5	/	/	/
COc1cccc(NS(=O)(=O)c2ccc3[nH]cc(C(=O)N(C)Cc4ccco4)c(=O)c3c2)c1	283.3	9.7	105.7	58.4*	0.0	6.8
O=C(c1cccc(S(=O)(=O)N2CCN(c3ccc(F)cc3)CC2)c1)N1CCCC(C(F)(F)F)C1 (centres undefined)	253.7	/	112.7	/	/	-5.5
